Assay outcomes (PubChem)
Only some compounds are listed: those with a hit (about 2.3% of all), similar ones and a draw of the others.
TCR CD3 inh = blocks the human TCR-CD3 interaction | 0.37% of 360,000 active | TAMRA-labeled TCR probe fluorescence, biochemical | inhibition, % at 9.4 µM; in the data active means inhibition above about 19%;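 further: recombinant mutant TCR 2C K166C tagged with TAMRA read by polarization; 0% = receptor in buffer alone and 100% = receptor with positive control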
ABHD4 inh = inhibits mouse alpha/beta hydrolase domain 4 | purified mABHD4, FP-Rh probe fluorescence polarization | inhibition, % at 8.92 µM | 0.54% of 370,000 active | AID 720543;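 active means inhibition exceeding the mean over every tested compound plus 3 SD, cut at about 30% in these data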;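 further: 0% = plate median of compound wells and 100% = S159A mutant with DMSO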
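Assay system: mABHD4 protein; medium: HEPES pH 7.0, NaCl, Pluronic buffer; dosing: 8.92 µM, single dose; schedule: 45 min + 60 min at 25 °C; signal: FP readout, ex 525 nm / em 598 nm; read-out: normalized percent inhibition of probe labeling; repeats: single replicate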
HTRA1 inhibitor = HTRA1 (human) protease inhibition; Q92743; recombinant HTRA1, FP-rhodamine activity-based probe, fluorescence polarization; inhibition, % at 5.96 µM; 0.5% of 340,000 active; AID 504803; in the data active means inhibition above about 36%;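 further: 0% = enzyme with DMSO and 100% = wells lacking enzyme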
Target sequence (Q92743 whole entry, looked up): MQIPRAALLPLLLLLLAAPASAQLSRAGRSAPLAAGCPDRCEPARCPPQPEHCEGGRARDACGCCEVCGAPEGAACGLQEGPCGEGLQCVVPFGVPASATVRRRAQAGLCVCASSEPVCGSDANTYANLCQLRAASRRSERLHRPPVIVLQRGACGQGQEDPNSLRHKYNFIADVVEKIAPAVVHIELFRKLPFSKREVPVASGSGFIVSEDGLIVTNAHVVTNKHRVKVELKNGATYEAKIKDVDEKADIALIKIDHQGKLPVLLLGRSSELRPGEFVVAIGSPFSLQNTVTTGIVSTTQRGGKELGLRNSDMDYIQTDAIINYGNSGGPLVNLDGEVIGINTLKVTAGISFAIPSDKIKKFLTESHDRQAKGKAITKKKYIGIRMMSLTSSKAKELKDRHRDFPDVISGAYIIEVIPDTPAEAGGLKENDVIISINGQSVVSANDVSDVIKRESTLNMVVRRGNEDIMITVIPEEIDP
pPAFAH inh = inhibitors of human plasma PAF acetylhydrolase (pPAFAH); inhibition, % at 3.39 µM; recombinant pPAFAH, FP-rhodamine probe fluorescence polarization; Q13093; AID 463082; 1.5% of 330,000 active;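 active means inhibition above the mean inhibition across the screen plus 3 SD, cut at about 25% in these data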;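 further: inhibitors block binding of the rhodamine activity-based probe so polarization drops; 0% = enzyme with DMSO and 100% = wells lacking pPAFAH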
SIAE primary = inhibitors of human sialic acid acetylesterase SIAE; Q9HAT2; SIAE FP-Rh probe binding, fluorescence polarization; inhibition, % at 9.66 µM; 0.69% of 370,000 active; AID 1053197;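 active means inhibition above a cutoff: mean of compounds within the control limits plus 3 SD of those, cut at about 17% in these data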;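 further: 0% = plate median of compound wells and 100% = probe without SIAE protein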
SIAE inh conf = human SIAE inhibition, confirmation. shares compounds with SIAE primary. SIAE FP-Rh activity-based probe, fluorescence polarization. inhibition, % at 9.66 µM. 13% of 2,300 active;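 active means mean inhibition of the replicates above the hit cutoff set in the primary screen, cut at about 17% in these data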;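 further: 0% = SIAE with DMSO and probe and 100% = probe without SIAE; inhibitors lower polarization as more probe stays unbound to SIAE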
The depositor's hits bear a star; x = no result shown.

SMILES | TCR CD3 inh | ABHD4 inh | HTRA1 inhibitor | pPAFAH inh | SIAE primary | SIAE inh conf
CCOC(=O)C1=C(c2ccccc2)NC(N)=NC1c1ccc(OCc2ccc(Cl)cc2)c(OC)c1 (stereo not drawn) | 0.9 | 9.1 | -13.2 | 11.0 | 17.6* | 17.4*
Cn1ccc2c(N3CCCC3)cc3c(c21)C1CCC3O1 (stereo not drawn) | 5.2 | 22.5 | x | x | 20.2* | -1.2
COc1ccc(C2Nc3cccc4cccc(c34)N2)cc1 | -0.9 | 2.2 | 3.6 | 5.1 | 25.3* | 11.4
Cc1c(O)ccc(/C(Cc2ccc3ccccc3n2)=N\O)c1O | -3.8 | -1.6 | 19.4 | 18.9 | 51.9* | 42.2*
COc1cc(CCC(=O)NCCc2ccc(F)cc2)cc(OC)c1OC | -1.6 | -3.3 | -4.1 | -2.3 | 18.4* | -11.6
NC(=O)c1ccc(NC(=O)COC(=O)c2cc3c(s2)CCC3)cc1 | 1.6 | -5.2 | -3.0 | 7.9 | -13.2 | x
Cc1ccc(C)c(NC(=S)NCc2ccc3c(c2)OCO3)c1 | 8.0 | 0.0 | -0.5 | 1.6 | 18.0* | -2.4
Cc1ccc(CNC(=O)[C@H]2O[C@@H](n3ccc(N)nc3=O)[C@H](O)[C@@H]2O)o1 | 2.9 | 5.5 | x | x | 25.3* | 19.1*
COc1ccc(NC(=O)c2cccc(N3C(=O)c4ccc(C(=O)Nc5ccc(OC)c(O)c5)cc4C3=O)c2)cc1O | 0.8 | 20.1 | 3.8 | 4.8 | 23.1* | 4.8
COc1ccc(N=Nc2nc3ccc(Br)cc3n2C)cc1 | 13.0 | 5.7 | 12.5 | 13.2 | 18.3* | 0.2
O=C(Nc1ccccc1C(F)(F)F)OCCCN1CCC2(CCC(c3ccccc3)CC2)C1=O (stereo not drawn) | x | -7.7 | x | x | -7.5 | x
CCn1ncc(/C=N\NC(=O)c2ccc3c(c2)c(C)c(C)n3Cc2ccccc2)c1C | 7.4 | -1.6 | -32.9 | 12.8 | 37.8* | -8.1
O=C(COc1c(Cl)cc(Cl)cc1Cl)N/N=C/c1ccc[nH]1 | x | -2.2 | x | x | 3.2 | x
COc1ccc(CC(N)c2csc(NC(=O)c3cccc(OC(F)(F)F)c3)n2)cc1 (stereo not drawn) | -0.4 | 7.7 | x | x | -8.6 | x
Nc1ccn([C@@H]2O[C@H](C(=O)Nc3cc(C(F)(F)F)cc(C(F)(F)F)c3)[C@@H](O)[C@H]2O)c(=O)n1 | -3.1 | -11.3 | x | x | 13.9 | x
O=C(Nc1cc(Cl)ccc1N1CCOCC1)c1ccc(Br)o1 | -1.7 | -3.2 | -0.9 | 5.0 | 24.3* | 0.8
CCOC(=O)C1=NOC(C(=O)NCCO)(C(=O)C2CC2)C1 (stereo not drawn) | x | -3.3 | x | x | 2.3 | x
O=C(CN1C(=O)NC2(CCCCC2)C1=O)N1CCN(S(=O)(=O)c2cccc([N+](=O)[O-])c2)CC1 | 3.1 | 3.6 | 2.8 | 0.0 | 18.4* | 2.1
O=C(NNC(=S)Nc1ccc(Cl)cc1Cl)c1cccnc1 | -3.0 | 10.3 | -2.7 | 4.6 | 20.1* | 2.1
O=Cc1cc2ccccc2nc1SCc1ccc(Cl)cc1 | -5.0 | -13.8 | -13.2 | -2.8 | 27.2* | -4.0
CCN(C(=O)COC(=O)/C=C/c1cnc2ccccc2n1)C1CCS(=O)(=O)C1 (stereo not drawn) | 0.1 | -0.6 | 3.2 | 5.0 | 28.0* | -0.8
CC(=O)/C(=C/Nc1ccc(Oc2ccccc2)cc1)c1ccccc1 | -2.4 | -4.1 | -11.4 | 8.5 | 2.1 | x
COc1ccc(N2CCN(c3ncnc4c3cnn4-c3ccc(C)cc3C)CC2)cc1 | 7.5 | 2.6 | -6.9 | 8.4 | -2.3 | x
O=C(CCC(=O)N(CC(=O)NC1CCCC1)c1cccc(F)c1)Nc1nccs1 | 5.0 | 4.3 | 4.2 | -7.8 | 17.9* | -1.6
O=C(NC(Cc1ccccc1)C(=O)O)/C(=C\c1ccccc1F)NC(=O)c1ccccc1 (stereo not drawn) | -1.5 | -0.7 | -0.7 | 1.1 | 1.9 | x
SMILES | TCR CD3 inh | ABHD4 inh | HTRA1 inhibitor | pPAFAH inh | SIAE primary | SIAE inh conf
COc1ccc(OCc2cc(C(=O)N3CCCC(O)C3)no2)c2ccccc12 (stereo not drawn) | -0.9 | 1.7 | -0.6 | 9.2 | 17.6* | 0.3
Cc1onc(-c2ccccc2Cl)c1C(=O)Nc1ccc(N2CCOCC2)cc1 | -4.5 | 10.6 | -0.7 | 4.2 | 17.1* | 1.5
CC1Cc2cc(/C=C3/SC(=S)NC3=O)ccc2O1 (stereo not drawn) | 1.5 | -11.3 | -13.4 | 4.3 | -20.6 | x
Cc1cccc(NC(=O)CNC(=O)[C@H]2O[C@@H](n3cnc4c(N)ncnc43)[C@H](O)[C@@H]2O)c1C | -0.2 | -4.8 | x | x | -3.7 | x
O=C(OCC(=O)N1CCNC1=O)c1ccccc1Cl | 1.2 | 3.1 | 4.5 | x | 4.8 | x
CCn1c2ccccc2c2cc(NC(=O)COC(=O)c3cccc(OC)c3)ccc21 | x | 7.4 | x | x | 2.3 | x
COc1ccc(OCc2cc(C(=O)N3CCCC(OC)C3)no2)c2ccccc12 (stereo not drawn) | -3.0 | 2.9 | -12.5 | 7.6 | 6.9 | x
COc1ccc(-c2nc3cccc(C)n3c2NCc2ccco2)cc1OC | 1.4 | 1.6 | 9.8 | 14.0 | 25.1* | 3.8
C/C(=N\NC(=O)CCc1c[nH]c2ccccc12)c1ccc([N+](=O)[O-])cc1 | -3.2 | 2.3 | -3.8 | 5.2 | 17.8* | 3.7
O=C(COC(=O)CNC(=O)c1ccccc1F)Nc1cccc(S(=O)(=O)N2CCCCCC2)c1 | 3.1 | -3.4 | 0.9 | 4.7 | -1.9 | x
COc1ccccc1OCCC(=O)OCC(=O)NCc1ccc(Cl)cc1 | 5.2 | -10.1 | 3.5 | 18.4 | -0.9 | x
O=C(CSc1nnc(-c2ccccn2)n1-c1ccc(Cl)cc1)Nc1ccc2c(c1)OCCO2 | x | -2.3 | x | x | 0.0 | x
COC(=O)CCN(C(=O)c1ccc(N2CCCC2)c([N+](=O)[O-])c1)c1ccccn1 | -3.2 | 8.7 | 6.8 | -0.1 | -2.8 | x
Oc1ccccc1C=NNC(=S)NN=Cc1ccccc1O | 18.2 | 27.7 | 31.9 | x | 42.2* | 52.5*
CCOC(=O)c1sc2ccc(S(=O)(=O)N3CCCCC3)cc2c1N | 3.5 | -10.4 | -18.0 | 2.9 | 21.0* | -1.8
O=C1N[C@@H](Cc2c[nH]c3ccccc23)COC(=O)[C@H](Cc2ccc(F)cc2)C/C=C\C[C@@H]1CC(=O)N(CCO)Cc1ccccc1 | -0.9 | -41.6 | -44.3 | 7.5 | 9.9 | x
CC1=NN(c2ccccc2)C(=O)C1N=Nc1ccc(C)cc1 (stereo not drawn) | x | x | x | 1.4 | x | x
CC(C)CCNC(=O)c1cc(-c2ccco2)nc2ccccc12 | 5.8 | 0.3 | -1.6 | -1.4 | -2.2 | x
CCCCNC(=O)c1nc(-c2cc3ccccc3[nH]2)oc1-c1ccccc1 | -3.2 | -1.6 | x | x | 5.0 | x
Cc1ccc(-c2nc(C3CCCN(S(=O)(=O)c4ccc(C)c(C)c4)C3)no2)cc1 (stereo not drawn) | x | -0.2 | x | x | 5.3 | x
COc1ccccc1Nc1nnc(SCC(=O)NC2CC2)s1 | 1.2 | 4.8 | 8.1 | -2.6 | 17.5* | 2.3
O=C(CSc1ncccn1)Nc1cccc(S(=O)(=O)N2CCOCC2)c1 | -5.9 | -6.6 | 0.3 | 1.7 | -0.2 | x
Cc1c(C(=O)N/N=C/c2ccc(-c3ccccc3[N+](=O)[O-])o2)sc(N)c1C#N | 3.9 | 22.1 | 24.5 | 11.3 | 26.4* | 5.8
O=C(CN(CCc1ccccc1)S(=O)(=O)c1ccccc1)N1CCOCC1 | x | -0.5 | x | x | 0.3 | x
CN(C)c1ccc(C2Nc3cccc4cccc(c34)N2)cc1 | 1.4 | 2.6 | 22.1 | -5.2 | 38.0* | 7.3
